PubChem BioAssay
Values joined by “and” are separate entries in the source; they are usually repeats but may differ in a detail not shown here. Equal values may be shown once. Active and inactive are the calls of the source.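 The calls were made as follows, unless noted: active = viability loss from added drug above about 55%, and viability with drug at most 40%, in both replicates (limit read from the data, passing the limit was not always enough); inconclusive = both conditions met in only one replicate; inactive = neither replicate meets both conditions.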 Peptide text beside a SMILES is read from it. * marks the point of attachment. Boc = CC(C)(C)OC(=O)*

Key:
[1] = Her2 expression decrease, cell viability multiplex – SKBR3 breast tumor cells, AlphaScreen, ATP viability, primary screen (AID 461;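 active = Her2 level under about 52% in both replicate screens, with viability over 70% of control, limit read from the data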;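 as to Her2 level: lower value means less Her2 protein in the cells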;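 as to viability: percent of carrier control wells set as 100% viability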); settings: SKBR3 Her2 protein level, 18-24 h, measured here: SKBR3 viability, ATP luminescence, at 10 µM
[2] = biological target: Receptor tyrosine-protein kinase erbB-2 (Homo sapiens) (UniProt P04626); assay: as above; settings: 18-24 h, at 10 µM, stronger effect = lower value
[3] = reduced viability of SK-BR-3 breast cancer cells – cell-based, 24 h, human, pilot screen (AID 572;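 active = viability at or below 10% of carrier control in both of two separate runs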;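 also: compound exposure lasted between 18 and 24 h rather than exactly 24 h; 100% = carrier-treated control wells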); settings: SK-BR-3 viability, CellTiter-Glo luminescence, at 10 µM, stronger effect = lower value
[4] = HUVEC growth inhibition – cell-based, human, primary screen (AID 575;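 active = viability at or below 30% in both replicate assays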;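 also: 100% = median of untreated cell wells with 0.1% DMSO on each plate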); settings: HUVEC proliferation, CellTiter-Glo luminescence, 72 h; at 10 µM; stronger effect = lower value
Procedure, shortened: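 material = primary HUVEC, no more than 12 passages | input = 1250 cells per well | controls = vehicle and MePR control wells | measured by = CTG luminescence | times = 72 h compound incubation | format = collagen-coated 384-well format | read-out = % viability vs DMSO wells | doses = single 10 µM dose, 0.1% DMSO, from 5x medium stock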

[5] = H69AR cell proliferation blockers – human, duplicate replicates, primary screen (AID 580;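 active = viability at or under a set limit in both replicates, limit being median viability minus 3 SD, cut at about 48% in these data, passing the limit was not always enough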;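 also: 100% = mean luminescence of untreated wells and 0% = no signal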); settings: H69AR lung tumor cells viability, ATP luminescence, 72 h; at 10 µM; stronger effect = lower value
[6] = MRP1 drug-resistance reversers in H69AR cells – cell-based, doxorubicin co-treatment, pilot screen (AID 601); settings: CellTiter-Glo, 72 h, at 10 µM; for differential viability (reversal): stronger effect = higher value
[7] = yeast transport mutant growth inhibition pilot in 384-well plates, post-Golgi transport modulator project (AID 636; in the data active = inhibition above about 31%); settings: absorbance 615 nm, about 18 h, stronger effect = higher value
[8] = growth suppression of yeast trafficking mutant, preliminary HTS, modulators of trafficking downstream of Golgi apparatus project, 1536-format plate, OD 615 nm (AID 637; in the data active = inhibition above about 30%); settings: yeast transport mutant growth, absorbance 615 nm, 18 h; stronger effect = higher value
[9] = H69AR cells + 2 uM doxorubicin, measured here: viability with 2 uM doxorubicin, stronger effect = lower value
[10] = H69AR cells, compound alone cytotoxicity

Receptor tyrosine-protein kinase erbB-2 (Homo sapiens), sequence (P04626 whole entry, looked up): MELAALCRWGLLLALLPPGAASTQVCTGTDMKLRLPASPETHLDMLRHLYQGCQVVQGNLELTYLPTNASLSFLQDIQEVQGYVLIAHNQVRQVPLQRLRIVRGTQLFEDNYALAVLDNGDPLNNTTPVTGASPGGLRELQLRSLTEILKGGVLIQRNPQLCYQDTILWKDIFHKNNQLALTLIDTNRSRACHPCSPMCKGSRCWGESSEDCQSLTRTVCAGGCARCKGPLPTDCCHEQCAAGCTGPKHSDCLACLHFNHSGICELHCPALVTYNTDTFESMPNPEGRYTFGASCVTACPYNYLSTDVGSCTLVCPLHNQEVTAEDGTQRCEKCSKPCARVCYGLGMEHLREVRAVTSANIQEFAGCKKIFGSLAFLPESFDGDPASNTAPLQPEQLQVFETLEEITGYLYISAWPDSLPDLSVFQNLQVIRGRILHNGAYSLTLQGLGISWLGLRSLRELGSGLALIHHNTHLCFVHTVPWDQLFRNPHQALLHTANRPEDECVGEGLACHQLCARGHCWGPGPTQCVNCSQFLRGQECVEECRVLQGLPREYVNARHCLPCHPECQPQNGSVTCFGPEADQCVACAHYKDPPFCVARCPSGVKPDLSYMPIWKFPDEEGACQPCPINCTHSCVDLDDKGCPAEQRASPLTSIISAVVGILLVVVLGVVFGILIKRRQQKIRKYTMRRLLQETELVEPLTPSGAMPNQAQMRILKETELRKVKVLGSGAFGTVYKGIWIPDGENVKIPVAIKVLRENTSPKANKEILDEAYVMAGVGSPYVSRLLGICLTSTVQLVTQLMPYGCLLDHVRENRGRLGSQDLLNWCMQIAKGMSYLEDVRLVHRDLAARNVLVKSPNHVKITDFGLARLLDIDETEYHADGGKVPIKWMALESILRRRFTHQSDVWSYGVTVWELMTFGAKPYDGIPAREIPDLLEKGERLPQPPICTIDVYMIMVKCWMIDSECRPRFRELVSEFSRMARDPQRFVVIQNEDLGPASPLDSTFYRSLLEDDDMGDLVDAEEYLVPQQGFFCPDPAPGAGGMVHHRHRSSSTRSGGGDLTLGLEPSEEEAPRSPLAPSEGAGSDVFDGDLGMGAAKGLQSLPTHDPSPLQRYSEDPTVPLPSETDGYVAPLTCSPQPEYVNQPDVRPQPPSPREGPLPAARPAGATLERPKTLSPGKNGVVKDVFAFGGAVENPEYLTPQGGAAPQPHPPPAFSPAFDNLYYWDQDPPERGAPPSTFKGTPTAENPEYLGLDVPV

| Structure (SMILES) | viability [1] [%] | Her2 level [2] | viability [3] | viability [4] | viability [5] | differential viability (reversal) ([6]; H69AR cells + 2 uM doxorubicin) | viability [6, 9] | viability [6, 10] | inhibition [7] | inhibition [8] |
| --- | --- | --- | --- | --- | --- | --- | --- | --- | --- | --- |
| COc1ccc(-c2cc3nc4n(c(=O)c3s2)CCC4)cc1 | 129 | 101% (inactive) | 129% (inactive) | 103% (inactive) | 84.1% (inactive) | -4.84% (inactive) | 88.9% | 84.1% | -5% (inactive) | 3.44% (inactive) |
| CN(C)C=Nc1nonc1N | 110 | 106% (inactive) | 110% (inactive) | 95.3% (inactive) | 94.1% (inactive) | 2.63% (inactive) | 91.4% | 94.1% | -5.53% (inactive) | 1.97% (inactive) |
| O=C(c1ccco1)N1CCN(c2ccc(Cl)cc2)CC1 | 86 | 116% (inactive) | 86% (inactive) | 95.6% (inactive) | 99.8% (inactive) | 19.1% (inactive) | 80.8% | 99.8% | -0.93% (inactive) | -5.4% (inactive) |
| CCCCSCCCNC(=O)CS(=O)Cc1nc(-c2cccc(C)c2)oc1C (stereo not given) | 98.5 | 76% (inactive) | 98.5% (inactive) | 91.9% (inactive) | 87.5% (inactive) | -3.76% (inactive) | 91.2% | 87.5% | -1.58% (inactive) | -1% (inactive) |
| O=C(Cn1ccc2ccccc2c1=O)NCCC(=O)N1CCN(C(=O)c2ccco2)CC1 | 89.5 | 109% (inactive) | 89.5% (inactive) | 102% (inactive) | 98.1% (inactive) | 6.74% (inactive) | 91.4% | 98.1% | -1.6% (inactive) | -2.3% (inactive) |
| COc1ccc(N2CC(C(=O)Nc3ccc(F)cc3F)CC2=O)cc1 (stereo not given) | 102 | 93.5% (inactive) | 102% (inactive) | 108% (inactive) | 96.6% (inactive) | 5.19% (inactive) | 91.4% | 96.6% | -3.47% (inactive) | 1.13% (inactive) |
| NC(=O)C(Cc1ccccc1)NS(=O)(=O)c1ccc(N2CCCC2=O)cc1 (stereo not given) | 90.5 | 92% (inactive) | 90.5% (inactive) | 108% (inactive) | 101% (inactive) | 10.9% (inactive) | 90% | 101% | -3.87% (inactive) | 1.48% (inactive) |
| Cc1ccc(S(=O)(=O)N(CC(=O)NCc2ccco2)Cc2ccccc2F)cc1 | 92 | 108% (inactive) | 92% (inactive) | 104% (inactive) | 107% (inactive) | 21.3% (inactive) | 85.5% | 107% | -2.67% (inactive) | -5.97% (inactive) |
| COc1ccc(-n2nnc3c(=O)n(C/C=C/c4ccccc4)cnc32)cc1 | 116 | 100% (inactive) | 116% (inactive) | 105% (inactive) | 86.1% (inactive) | 8.94% (inactive) | 77.1% | 86.1% | -6.62% (inactive) | 1.33% (inactive) |
| Cc1ccc2nc(NC(=O)C3CCCN(S(=O)(=O)c4cnc[nH]4)C3)sc2c1 (stereo not given) | 96.5 | 92% (inactive) | 96.5% (inactive) | 98% (inactive) | 81.9% (inactive) | -9.05% (inactive) | 90.9% | 81.9% | -2.67% (inactive) | -3.11% (inactive) |
| CCC(=O)N1CCc2cc(Br)cc(S(=O)(=O)N3CCCCCC3)c21 | 88.5 | 87% (inactive) | 88.5% (inactive) | 97.2% (inactive) | 95.5% (inactive) | 2.03% (inactive) | 93.4% | 95.5% | -3.03% (inactive) | 4.91% (inactive) |
| O=c1oc2ccccc2c(O)c1C=NCc1ccccn1 | 88 | 93.5% (inactive) | 88% (inactive) | 67.6% (inactive) | 76.8% (inactive) | -10.5% (inactive) | 87.3% | 76.8% | -8.11% (inactive) | -5.57% (inactive) |
| Cc1csc2ncc(C(=O)N3CCc4ccccc43)c(=O)n12 | 95.5 | 109% (inactive) | 95.5% (inactive) | 86% (inactive) | 89% (inactive) | -3.54% (inactive) | 92.5% | 89% | -7.2% (inactive) | 4% (inactive) |
| Cc1ccc(-c2noc(CCC(=O)N3CCN(c4cccc(C(F)(F)F)c4)CC3)n2)cc1 | 87.5 | 91% (inactive) | 87.5% (inactive) | 71.2% (inactive) | 93.1% (inactive) | -3.76% (inactive) | 96.8% | 93.1% | -3.95% (inactive) | -2.67% (inactive) |
| CN(C)c1cccc2c(S(=O)(=O)Nc3ccccn3)cccc12 | 96.5 | 95.5% (inactive) | 96.5% (inactive) | 109% (inactive) | 101% (inactive) | 2.54% (inactive) | 98.7% | 101% | -6.8% (inactive) | 1.43% (inactive) |
| Cc1ccc(-c2nn(-c3ccccc3)cc2CN(Cc2ccccc2)C(=O)CCC(=O)O)o1 | 100 | 94% (inactive) | 100% (inactive) | 86.5% (inactive) | 85.7% (inactive) | 8.97% (inactive) | 76.7% | 85.7% | -5.07% (inactive) | 3.02% (inactive) |
| COc1cc(C2C(C(=O)c3ccc(C)o3)=C(O)C(=O)N2c2cc(C)on2)cc(Br)c1O (stereo not given) | 102 | 93% (inactive) | 102% (inactive) | 99.8% (inactive) | 95.7% (inactive) | 8.72% (inactive) | 86.9% | 95.7% | -1.97% (inactive) | -3.49% (inactive) |
| CC(C)(C)OC(=O)N1CCCC1C(=O)NC(Cc1ccccc1)C(=O)O (stereo not drawn) (Boc-Pro-Phe-OH; configuration not given here) | 116 | 102% (inactive) | 116% (inactive) | 96.1% (inactive) | 104% (inactive) | 8.93% (inactive) | 95.2% | 104% | -4.59% (inactive) | 0.48% (inactive) |
| C[C@]12CCC(=O)C=C1CC[C@@H]1[C@@H]2[C@@H](O)C[C@@]2(C)[C@H]1CC[C@]2(O)C(=O)COC(=O)CCC(=O)O | 95 | 120% (inactive) | 95% (inactive) and 100% (inactive) | 81.3% (inactive) and 75% (inactive) | 111% (inactive) and 103% (inactive) | 9.53% (inactive) and -0.58% (inactive) | 101% and 103% | 111% and 103% | -3.38% (inactive) | 6.33% (inactive) |
| Cc1ccc(-n2nnnc2SCC(=O)c2cc(C)n(-c3cc(C)on3)c2C)cc1 | 91 | 83% (inactive) | 91% (inactive) | 88.5% (inactive) | 65.4% (inactive) | -28.2% (inactive) | 93.6% | 65.4% | -2.86% (inactive) | 1.11% (inactive) |
| CCOC(=O)c1[nH]c(C)c(C(=O)NCc2ccccn2)c1C | 134 | 115% (inactive) | 134% (inactive) | 83.4% (inactive) | 102% (inactive) | 4.79% (inactive) | 96.8% | 102% | -5.07% (inactive) | 9.37% (inactive) |
| CC(=O)Nc1ccc(S(=O)(=O)n2nc(C)cc2C)cc1 | 105 | 106% (inactive) | 105% (inactive) | 111% (inactive) | 105% (inactive) | 5.88% (inactive) | 98.9% | 105% | -6.45% (inactive) | 10.3% (inactive) |
| CCOC(=O)CNc1ccc2c(c1)OCO2 | 88 | 90% (inactive) | 88% (inactive) | 76.6% (inactive) | 98.7% (inactive) | 13.2% (inactive) | 85.6% | 98.7% | -5% (inactive) | -2.3% (inactive) |
| Cn1c(=O)c2ncn(CC(=O)NCCOc3ccc(C(C)(C)C)cc3)c2n(C)c1=O | 96.5 | 110% (inactive) | 96.5% (inactive) | 100% (inactive) | 76.2% (inactive) | -17.6% (inactive) | 93.8% | 76.2% | -5.45% (inactive) | -6.03% (inactive) |
| CCOCCn1cnc2sc(C(=O)Nc3nc(C)c(C(=O)OCC)s3)c(C)c2c1=O | 110 | 81% (inactive) | 110% (inactive) | 75.7% (inactive) | 78% (inactive) | -14.5% (inactive) | 92.5% | 78% | -1.18% (inactive) | -2.42% (inactive) |
| Oc1ccccc1C1=Nc2nc3ccccc3n2C(c2ccccc2)C1 (stereo not given) | 75.5 | 86.5% (inactive) | 75.5% (inactive) | 103% (inactive) | 65% (inactive) | -12.7% (inactive) | 77.7% | 65% | -7.24% (inactive) | -1.15% (inactive) |
| COC(=O)c1ccccc1NC(=O)C1CC(=O)N(c2ccc(F)cc2)C1 (stereo not given) | 121 | 77% (inactive) | 121% (inactive) | 108% (inactive) | 96% (inactive) | 15.5% (inactive) | 80.6% | 96% | -6.4% (inactive) | 2.13% (inactive) |
| O=S(=O)(NC1CCCC1)c1ccccc1Cl | 94.5 | 97% (inactive) | 94.5% (inactive) | 87.1% (inactive) | 101% (inactive) | 2.58% (inactive) | 98.4% | 101% | 2.73% (inactive) | 6.39% (inactive) |
